Assay outcomes as filed in PubChem.
The list is not random: actives were taken first. Their share in the collection is about 1.1%.
MT1-MMP act inh = MT1-MMP (human) activation inhibition | hit rate 0.061% among 360,000 | HT1080 RFP-PRO-GFP cells, GFP/RFP ratio fluorescence, overnight; percent of plate control window, DMSO zero | GFP/RFP ratio change, % at 20 µM;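 active = GFP/RFP ratio change of at least 30% with cell ATP level not reduced by more than half and red fluorescence within 50% of control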
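Read-out: GFP/RFP fluorescence ratio; Test system: RFP-PRO-GFP reporter HT1080 cells; Compound dosing: single-point 20 µM compound, 1% DMSO; Times: overnight compound exposure at 37 °C.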
A1 inh = inhibitors of the anti-apoptotic protein A1, read as caspase activation | MEF A1-2A-BIM cells, Caspase-Glo 3/7 luminescence, 3 h; percent of clofoctol response, vehicle zero | caspase activation, % (test concentration not listed) | hit rate 0.066% among 330,000 | AID 2462;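 active = over half of replicate activation scores above 10%, or exactly half above 10 with the replicate mean above 10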
SKN-1 block = C. elegans SKN-1 inhibition; C. elegans VP596 Pgst-4::GFP/RFP ratio, acrylamide-induced, 24 h; inhibition, % at 21.8 µM; hit rate 0.49% among 360,000;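 active = interference check ratio from 0.5 to 1.5 plus GFP to RFP signal ratio inhibition reaching or exceeding a fixed threshold, cut at about 30% in these data, passing the limit was not always enough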
NPR2 activator = GC-B (human) receptor activation; activation, % at 10 µM; hit rate 0.11% among 370,000; HEK293-GC-B cells, CNP EC30, cGMP TR-FRET; 0% at EC30 CNP, 100% saturating CNP; P20594;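 active = activation at 10 µM reaching about 35% in either raw or pattern-adjusted values, limit read from the data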
GC-A act = GC-A (human) enzyme activation; hit rate 0.14% among 370,000; P16066; activation, % at 10 µM; HEK293 GC-A cells, cGMP TR-FRET, EC30 ANP; 0% at EC30 ANP, 100% saturating ANP; in the data active = activation above about 40%
Target sequence (P16066 whole entry, looked up): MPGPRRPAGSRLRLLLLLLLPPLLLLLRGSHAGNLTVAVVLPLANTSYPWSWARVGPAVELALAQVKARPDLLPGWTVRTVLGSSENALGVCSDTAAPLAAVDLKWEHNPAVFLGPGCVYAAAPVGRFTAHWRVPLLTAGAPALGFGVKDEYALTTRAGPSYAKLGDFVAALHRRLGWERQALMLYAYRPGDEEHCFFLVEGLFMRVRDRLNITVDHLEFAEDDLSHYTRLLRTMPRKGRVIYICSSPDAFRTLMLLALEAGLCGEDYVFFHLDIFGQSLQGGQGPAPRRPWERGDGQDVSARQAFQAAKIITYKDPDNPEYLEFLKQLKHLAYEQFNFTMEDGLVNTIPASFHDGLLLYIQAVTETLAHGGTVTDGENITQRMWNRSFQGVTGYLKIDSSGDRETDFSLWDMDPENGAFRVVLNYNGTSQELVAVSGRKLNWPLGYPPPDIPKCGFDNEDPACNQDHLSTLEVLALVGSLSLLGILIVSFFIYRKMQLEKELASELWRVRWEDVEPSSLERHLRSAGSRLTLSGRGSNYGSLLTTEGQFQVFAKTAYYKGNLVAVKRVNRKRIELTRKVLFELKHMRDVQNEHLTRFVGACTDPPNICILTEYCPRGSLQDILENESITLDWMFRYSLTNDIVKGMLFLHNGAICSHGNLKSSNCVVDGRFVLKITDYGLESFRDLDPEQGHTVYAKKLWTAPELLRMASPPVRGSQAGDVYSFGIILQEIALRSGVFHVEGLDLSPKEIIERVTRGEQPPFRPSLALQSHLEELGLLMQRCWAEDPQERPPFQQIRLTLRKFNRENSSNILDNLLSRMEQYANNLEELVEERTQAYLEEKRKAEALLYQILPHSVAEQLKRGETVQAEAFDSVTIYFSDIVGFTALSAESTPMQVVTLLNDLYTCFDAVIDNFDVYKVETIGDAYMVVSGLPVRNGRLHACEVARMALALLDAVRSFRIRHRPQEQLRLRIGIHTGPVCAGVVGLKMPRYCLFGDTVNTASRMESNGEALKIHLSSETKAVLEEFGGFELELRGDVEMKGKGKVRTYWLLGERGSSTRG
Tb MetRS inh = blocks T. brucei methionyl-tRNA synthetase activity; purified T. brucei MetRS, ATP depletion, Kinase-Glo luminescence; inhibition, % at 11.9 µM; hit rate 0.4% among 360,000;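 active = inhibition above a per-plate cutoff of the control wells' mean inhibition plus 3 SD, cut at about 5.5% in these data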
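Dosing: 11.9 µM single point; system: parasite MetRS enzyme; technique: luminescence of leftover ATP; times: 15 min enzyme-compound preincubation, 2 h reaction, 10 min detection, 25 °C; replicates: each compound tested once; read-out basis: percent inhibition relative to median high and low control wells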
Of the large screens only hits and unclear results are named; the others gave an inactive call.

Cc1ccc(-c2nc(C3CCCN(S(=O)(=O)c4ccc(Cl)s4)C3)no2)cc1 (stereo not drawn)	none (no result: MT1-MMP act inh, A1 inh, SKN-1 block, Tb MetRS inh)
Cc1cccc2sc(NC(=O)C3CC3)nc12	none
Cc1ccccc1NC(=O)c1cccc2c1-c1ccccc1C2=O	none (no result: MT1-MMP act inh, A1 inh, SKN-1 block, Tb MetRS inh)
CCOc1ccc(OCCSc2nc3ccccc3o2)cc1	none
COc1cc(/C=N/NC(=S)NC(C)C)ccc1OCC(=O)Nc1c(C)cc(C)cc1C	NPR2 activator 44
c1csc(-c2cn3ccc4ccccc4c3n2)c1	SKN-1 block 39
CNC(=S)N/N=C/c1cn(Cc2c(F)cccc2Cl)c2ccccc12	none
COC(=O)[C@]12C[C@H](CC(=O)NCc3cccs3)C(=O)N(CCc3ccc(OC)c(OC)c3)C1=C[C@H](COCc1ccccc1)O[C@@H]2C	none (no result: MT1-MMP act inh, A1 inh, SKN-1 block, Tb MetRS inh)
Clc1ccc(SCc2cc(-c3ccc(Cl)cc3)on2)cc1	SKN-1 block 53
COc1ccc(NC(=O)c2cc(-c3cc(F)ccc3OC(C)C)n[nH]2)c(OC)c1	none (no result: A1 inh)
COc1ccc(C2C(O)C(c3c[nH]c4ccccc34)=NN2C(=O)CCl)cc1 (stereo not drawn)	A1 inh 8.0
CCCC1CCC2(CC1)CCC2OC(=S)Nc1ccc(I)cc1 (stereo not drawn)	none (no result: MT1-MMP act inh, A1 inh, SKN-1 block, Tb MetRS inh)
COc1ccc(-c2nc(NC(=O)CSc3nnc4ccccn34)ns2)cc1	NPR2 activator 45 (no result: MT1-MMP act inh, SKN-1 block, Tb MetRS inh)
NC(=O)c1cccc(-c2coc3c(C(=O)NC4CCCCC4)cccc23)c1	NPR2 activator 35 (no result: A1 inh)
N#Cc1c(N)[nH]c2ccc(Sc3ccccc3)cc12	NPR2 activator 44, GC-A act 59 (no result: A1 inh)
CCN1C(=S)SC(=O)C1=C1C=C(C)OC(C)=C1	SKN-1 block 44
C/C(CC(=O)Nc1ccc(OCc2ccccc2)cc1)=N\NC(=O)C(=O)Nc1ccc(C)c(Cl)c1	SKN-1 block 38
c1ccc2cc(Cn3ccc4ccc(-c5ccc6cc[nH]c6c5)cc43)ccc2c1	none (no result: MT1-MMP act inh, A1 inh, SKN-1 block, Tb MetRS inh)
Cc1nn(-c2ccccc2)c(Cl)c1/C=C/C(=O)c1ccccc1	SKN-1 block 31 (no result: NPR2 activator, GC-A act)
CSc1nnc(-c2ccccc2Cl)o1	none
Cc1[nH]c2ccccc2c1N=Nc1ccccc1F	none
O=C(c1cccs1)C1CCN(c2ncnc3sccc23)CC1	none (no result: MT1-MMP act inh, A1 inh, SKN-1 block, Tb MetRS inh)
CCc1ccc(C2C(C#N)=C(N)N(N(C)C)C3=C2C(=O)CCC3)cc1 (stereo not drawn)	SKN-1 block 36
COc1ccc(CNC(=O)O[C@H]2CC[C@@]34CCCN3C(=O)CCC[C@H]4C2)cc1OC	none (no result: MT1-MMP act inh, A1 inh, SKN-1 block, Tb MetRS inh)
COCCCNC(=O)C[C@H]1C[C@@]2(C(=O)OC)C(=C[C@H](C(C)C)O[C@@H]2C2CC2)N(CCC2=CCCCC2)C1=O	none (no result: MT1-MMP act inh, A1 inh, SKN-1 block, Tb MetRS inh)
CCOC(=O)c1ccc(N=Nc2c(C)c(C#N)c(O)[nH]c2=O)cc1	SKN-1 block 41.4
Cc1ccc(C2=NN(S(C)(=O)=O)C(c3ccc4c(c3)OCO4)C2)cc1 (stereo not drawn)	SKN-1 block 38
CCOc1ccc2nc(NCCNC(=O)Nc3cccc(C)c3)c(C#N)cc2c1	A1 inh 7.5
CCOC(=O)c1csc(COc2ccccc2Cl)n1	none
CCN(CC)S(=O)(=O)c1ccc(N2CCOCC2)c(NC(=O)c2ccc(F)cc2)c1	none
CCc1cccc2c(C(=O)COC(=O)c3ccc([N+](=O)[O-])s3)c[nH]c12	none
COC(=O)C1CN(Cc2ccc(C)cc2)CCS(=O)(=O)N1Cc1cn(Cc2ccc(OC)cc2)nn1 (stereo not drawn)	none (no result: MT1-MMP act inh, A1 inh, SKN-1 block, Tb MetRS inh)
Clc1ncnc2c1oc1ccccc12	GC-A act 53
CCc1ccc(/C=C2\SC(=S)N(CCCC(=O)Nc3ccccn3)C2=O)cc1	SKN-1 block 47
CC1(C)c2ccccc2-c2nc3ccccc3cc2C1N1CCOCC1 (stereo not drawn)	none (no result: A1 inh)
CCC(C)[C@@H](C(=O)OC)N(Cc1cn(Cc2ccccc2)nn1)S(=O)(=O)c1ccccc1Br (stereo partly drawn)	none (no result: MT1-MMP act inh, A1 inh, SKN-1 block, Tb MetRS inh)
COc1ccc(C(C(=O)NC(C)(C)C)n2c(COc3ccc(C)cc3)nc3ccccc32)cc1 (stereo not drawn)	none (no result: A1 inh)
C=CCN1C(=O)[C@@H](CC(=O)NCc2cccc(C(F)(F)F)c2)[C@]2(C(=O)OC)CCCCC=C12	none (no result: MT1-MMP act inh, A1 inh, SKN-1 block, Tb MetRS inh)
O=C(Nc1nc2c(F)cc(F)cc2s1)C1CC1	A1 inh inconclusive, GC-A act 66.9
Cc1ccc(-c2nc(-c3cccnc3)no2)c(C)c1	none
O=C(CCCl)NC1CCCCN(Cc2ccc(OC(F)(F)F)cc2)C1=O (stereo not drawn)	none (no result: MT1-MMP act inh, A1 inh, SKN-1 block, Tb MetRS inh)
CC(=O)OCCNc1cc(N2CCN(C)CC2)c2noc3c2c1C(=O)c1ccccc1-3	none (no result: A1 inh)
O=[N+]([O-])c1cccc2ccc(/C=C/c3ccc(F)cc3)nc12	SKN-1 block 36
Clc1cc(Br)ccc1OCCn1ccnc1	none
O=C(CSc1ncnc2scc(-c3ccc(Cl)cc3)c12)NCc1ccc2c(c1)OCO2	SKN-1 block 46.5 (no result: A1 inh)
Cc1c(N=C2N=C(NC(=O)NC(C)(C)C)c3ccccc32)c(=O)n(-c2ccccc2)n1C	GC-A act 84
Cc1cc(OCc2cccc(Cl)c2)c(C)cc1CN1CCOCC1	SKN-1 block 72.3
Cc1cccc2c(C(=O)O)cc(-c3cccnc3)nc12	none
Cc1ccc2cc3cc(C(=O)N4CC(C)CC(C)C4)oc3nc2c1 (stereo not drawn)	SKN-1 block 39
CNc1nc(N)c([N+](=O)[O-])c(Nc2ccccc2)n1	none (no result: MT1-MMP act inh, A1 inh, SKN-1 block, Tb MetRS inh)
COc1ccc(-c2csc(-c3ccc(O)cc3)n2)cc1	none
Cc1cc(Cl)ccc1OCC(=O)N/N=C/c1ccc[nH]1	none (no result: MT1-MMP act inh, A1 inh, SKN-1 block, Tb MetRS inh)
O=C(Nc1nc2ncccn2c1-c1ccc(F)cc1)C1CC1	none (no result: MT1-MMP act inh, A1 inh, SKN-1 block, Tb MetRS inh)
O=C(c1ccco1)N1CCN(C/C=C/c2ccccc2)CC1	SKN-1 block 35
Cc1nn(-c2ccc(Cl)cc2)c(Cl)c1/C=C(\C#N)C(N)=O	GC-A act 48.7
CCNC(=S)N/N=C/c1cn(Cc2ccccc2F)c2ccccc12	NPR2 activator 44, GC-A act 41
Brc1ccc(-c2csc(-c3ccncc3)n2)cc1	SKN-1 block 40
CCOc1ccc(-c2nc(CSCC(=O)NC3CCC3)c(C)o2)cc1	none (no result: MT1-MMP act inh, A1 inh, SKN-1 block, Tb MetRS inh)
N/C(=N\OC(=O)c1ccc(Cl)c(Cl)c1)c1cccnc1	SKN-1 block 51
O=[N+]([O-])c1ccc(NN=Cc2cccc([N+](=O)[O-])c2)cc1	SKN-1 block 38 (no result: A1 inh)
